Bioassay records as filed in PubChem.
TbHK1 inh = blocks Trypanosoma brucei hexokinase 1 activity. actives 0.11% (n = 220,000). recombinant TbHK1, G6PDH-coupled NADH A340. inhibition, % at 10 µM;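 active = inhibition of 50% or more in the single-dose primary screen; inactive = inhibition below 50%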
HKDC1 inh = blocks human hexokinase HKDC1 activity. recombinant HKDC1, G6PDH/diaphorase resazurin coupled fluorescence. inhibition, % at 20 µM. actives 0.16% (n = 340,000). AID 493160;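 active = inhibition above about 35% when tested at 20 µM, limit read from the data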;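 also: plate controls were DMSO wells with enzyme for no effect and DMSO wells lacking enzyme for full effect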
Target sequence (Q2TB90 whole entry, looked up): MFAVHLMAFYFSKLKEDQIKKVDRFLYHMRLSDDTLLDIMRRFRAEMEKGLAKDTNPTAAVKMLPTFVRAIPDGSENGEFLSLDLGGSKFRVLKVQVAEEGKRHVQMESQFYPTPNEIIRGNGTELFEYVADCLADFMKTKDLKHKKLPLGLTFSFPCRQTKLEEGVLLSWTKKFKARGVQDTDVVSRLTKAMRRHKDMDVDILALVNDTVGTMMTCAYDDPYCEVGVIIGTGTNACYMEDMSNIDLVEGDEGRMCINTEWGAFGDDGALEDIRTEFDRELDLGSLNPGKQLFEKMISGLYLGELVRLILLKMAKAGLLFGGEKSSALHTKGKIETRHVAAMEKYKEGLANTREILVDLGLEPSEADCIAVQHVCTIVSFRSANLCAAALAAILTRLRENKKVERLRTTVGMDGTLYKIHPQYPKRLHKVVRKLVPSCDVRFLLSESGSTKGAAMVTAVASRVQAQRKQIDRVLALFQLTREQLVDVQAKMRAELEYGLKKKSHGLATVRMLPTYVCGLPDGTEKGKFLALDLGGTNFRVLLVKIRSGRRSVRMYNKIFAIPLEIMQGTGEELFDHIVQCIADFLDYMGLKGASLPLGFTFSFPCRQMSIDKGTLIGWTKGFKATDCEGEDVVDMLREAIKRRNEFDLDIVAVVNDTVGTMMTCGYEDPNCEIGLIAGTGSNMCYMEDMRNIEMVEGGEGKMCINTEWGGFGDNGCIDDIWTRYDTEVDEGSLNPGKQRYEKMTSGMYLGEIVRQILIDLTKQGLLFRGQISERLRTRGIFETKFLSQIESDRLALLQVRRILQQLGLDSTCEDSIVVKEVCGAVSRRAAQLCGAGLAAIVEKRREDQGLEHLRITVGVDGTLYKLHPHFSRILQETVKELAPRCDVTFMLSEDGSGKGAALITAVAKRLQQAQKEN
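Incubation: 90 min at room temperature in dark / Material: recombinant HKDC1 (HK5) hexokinase enzyme, produced in-house / Quantity: enzyme 5 µg/mL final / Compound: one dose of 20 µM, 1% DMSO / Reagent: glucose and ATP substrates / Buffer or medium: Tris pH 8.0 buffer with MgCl2, Tween-20, BSA, BME / Technique: resorufin fluorescence at 613 nm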
Diaph act CS = counter-screen for diaphorase-based assays: diaphorase activators and chemical reducers | Diaphorase/resazurin coupled assay, resorufin fluorescence, 16 min; active compounds read high; 1 = vehicle wells, 0 = NADH-free wells | activation factor at 20 µM | actives 0.005% (n = 190,000) | AID 1229;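 active = diaphorase activity raised at least twofold by the compound at 20 µM; inactive = activation factor below 2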
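Assay system: Purified diaphorase enzyme from Clostridium kluyveri | Amount: Enzyme 0.07 U/mL final | Dosing: Compound 20 µM once, DMSO 1% | Timing: 16 min reaction at room temperature | Detection: Fluorescence, excitation 544 nm and emission 590 nm | Evaluation: Higher resorufin formation from activation or reduction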
PfGluPho inh = PfG6PD (Plasmodium falciparum) enzyme inhibition | PfGluPho enzyme, NADPH resazurin-diaphorase fluorescence | inhibition, % at 20 µM | actives 0.78% (n = 350,000);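 active = inhibition reaching at least a set limit at 20 µM in the primary screen, cut at about 59% in these data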;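 also: 0% = DMSO wells with substrate and 100% = DMSO wells lacking glucose-6-phosphate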
G6PDH CS = counter-screen for G6PDH assay hits: L. mesenteroides G6PDH inhibition; actives 0.12% (n = 200,000); AID 1020; Purified L. mesenteroides G6PDH, diaphorase/resazurin coupled fluorescence, 45 min; inhibition, % at 5 µM; in the data active = inhibition above about 50%
Diaph inh CS = diaphorase inhibition or chemical oxidation counter-screen. diaphorase resazurin-to-resorufin fluorescence, NADH, 16 min; bacterial (C. kluyveri) enzyme, not human. inhibition, % at 20 µM. actives 0.69% (n = 190,000). AID 1217;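 active = primary screen inhibition at 20 µM above a set limit, cut at about 50% in these data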;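 also: plate controls were DMSO with full reaction for no effect and wells lacking NADH for full effect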
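System: Bacterial diaphorase enzyme (C. kluyveri) | Incubation: 16-min room-temperature incubation before reading | Benchmarks: No-NADH positive control and DMSO neutral control | Measured by: Resorufin fluorescence 544/590 nm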
PfGluPho conf = PfG6PD inhibition, single-dose confirmed | recombinant PfGluPho, NADPH-diaphorase-resazurin fluorescence | inhibition, % at 20 µM | shares compounds with PfGluPho inh | AID 504753 | actives 34% (n = 2,400);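 active = inhibition of at least 50% at 20 µM in any single replicate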;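 also: 0% = DMSO with substrate and 100% = DMSO lacking glucose-6-phosphate substrate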
Diaph ctr 10uM = diaphorase inhibition or oxidation at 10 uM NADPH; shares compounds with PfGluPho inh; diaphorase-coupled resazurin reduction, fluorescence, NADPH 10 uM; inhibition, % at 20 µM; actives 39% (n = 820);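 active = average inhibition reaching 50% or more with the compound at 20 µM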;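 also: resorufin red fluorescence formed as diaphorase reduces resazurin using NADPH; 0% = DMSO with enzyme and 100% = DMSO without enzyme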
Diaphorase 30uM = diaphorase inhibition or oxidation at 30 uM NADPH; actives 29% (n = 820); inhibition, % at 20 µM; AID 504863; shares compounds with PfGluPho inh; Diaphorase/resazurin coupled assay, resorufin fluorescence;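 active = inhibition averaging 50% or more, tested at 20 µM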;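 also: 0% = DMSO with enzyme and 100% = DMSO wells lacking diaphorase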
* = called active by the depositor. An excerpt weighted towards active compounds, which were near 1.3% of everything screened.

For Oc1cc(O)c2c(c1)O[C@H](c1ccc(O)c(O)c1)[C@H](O)C2 the results were HKDC1 inh -2 and PfGluPho inh 18.
`Cc1ccc(C)c(S(=O)(=O)N2CCCCC2CCNC(=O)C(=O)NC2CC2)c1` (stereo not given) gave HKDC1 inh -8 and PfGluPho inh -15.
`Cc1ccc([N+](=O)[O-])cc1N=C1C(=O)Nc2ccccc21` gave HKDC1 inh 7 and PfGluPho inh -13.
Screening Cc1ccn2c(CC(C)(C)C)c(-c3ccc(F)cc3)nc2c1 returned PfGluPho inh 29.
`Cn1c(=N)n(CC(O)c2cccc3ccccc23)c2ccccc21` (stereo not given) gave TbHK1 inh 8, HKDC1 inh 0, Diaph act CS 0.9, PfGluPho inh 80*, G6PDH CS 5, Diaph inh CS 10, PfGluPho conf 62*, Diaph ctr 10uM 63* and Diaphorase 30uM 52*.
`COc1cc(NCCCn2cnc3c(OCc4ccccc4)ncnc32)cc(OC)c1OC` gave HKDC1 inh 4, PfGluPho inh 80*, PfGluPho conf 67*, Diaph ctr 10uM -14 and Diaphorase 30uM -23.
c1cncc(-c2nnc(-c3cccnc3)nn2)c1 was read as TbHK1 inh 20, HKDC1 inh 12, Diaph act CS 1, PfGluPho inh 77*, G6PDH CS 32, Diaph inh CS 3 and PfGluPho conf 31.
COc1ccc(C(=O)Nc2ccc3ccccc3c2)c(OC)c1 was read as HKDC1 inh 1, PfGluPho inh 74* and PfGluPho conf 12.
Screening COc1ccc(Nc2nc(-c3ccccc3)c(C(=O)Nc3cccnc3)s2)cc1 returned TbHK1 inh 9, HKDC1 inh -6, Diaph act CS 0.8, PfGluPho inh 65*, G6PDH CS -2, Diaph inh CS 16 and PfGluPho conf 16.
`COc1cc(NCc2ccccc2)c2ncn(Cc3ccccc3)c2c1` gave HKDC1 inh 13, PfGluPho inh 66*, PfGluPho conf 50*, Diaph ctr 10uM -11 and Diaphorase 30uM -10.
O=C(OCc1cccc(C(F)(F)F)c1)c1cc(S(=O)(=O)N2CCOCC2)ccc1F was read as HKDC1 inh -4 and PfGluPho inh 13.
Screening Cc1cccc(NC(=O)CN2C(=O)N/C(=C/c3ccc(C)o3)C2=O)c1 returned TbHK1 inh -2, HKDC1 inh -6, Diaph act CS 0.8, PfGluPho inh 48, G6PDH CS -18 and Diaph inh CS 24.
`C/C(=N\Nc1ccc([N+](=O)[O-])cc1)c1cccc(N)c1` gave TbHK1 inh -14, HKDC1 inh 4, Diaph act CS 0.9, PfGluPho inh 111*, G6PDH CS 10, Diaph inh CS 14 and PfGluPho conf 41.
Screening O=C(CSc1ncn(-c2ccccc2)n1)N1CCc2ccccc21 returned TbHK1 inh 2, HKDC1 inh 0, Diaph act CS 0.9, PfGluPho inh 60*, G6PDH CS -28, Diaph inh CS 13 and PfGluPho conf 6.
For CSCc1ccc(C(=O)NCc2ccc(F)cc2)cc1 the results were TbHK1 inh 43, HKDC1 inh -2, Diaph act CS 0.8, PfGluPho inh -5, G6PDH CS 2 and Diaph inh CS 20.
For COc1ccc(Cl)cc1S(=O)(=O)N1CCN=C1Cc1ccccc1 the results were HKDC1 inh -4 and PfGluPho inh 19.
For c1ccc(OCc2nnc3sc(-c4cccs4)nn23)cc1 the results were TbHK1 inh 8, HKDC1 inh -8, Diaph act CS 0.9, PfGluPho inh 86*, G6PDH CS 5, Diaph inh CS 7 and PfGluPho conf 34.
For CC(C)NC(=O)c1cc2ccccc2o1 the results were TbHK1 inh -3, HKDC1 inh -4, Diaph act CS 1, PfGluPho inh 2, G6PDH CS 1 and Diaph inh CS -3.
For O=[N+]([O-])c1cc2no[n+]([O-])c2cc1N1CCCCC1 the results were HKDC1 inh 0, PfGluPho inh 129*, PfGluPho conf 111*, Diaph ctr 10uM 80* and Diaphorase 30uM 58*.
`CCC(=O)N1CCN(c2ccc(NC(=O)c3ccco3)cc2Cl)CC1` gave HKDC1 inh -6 and PfGluPho inh 20.
Cc1ccccc1-n1c(-c2ccc3ccccc3n2)n[nH]c1=S was read as TbHK1 inh -26, HKDC1 inh 1, PfGluPho inh 69*, PfGluPho conf 56*, Diaph ctr 10uM 15 and Diaphorase 30uM 17.
COC(=O)c1nn(-c2cccc(C(F)(F)F)c2)ccc1=O was read as HKDC1 inh -5 and PfGluPho inh 7.
`O=C(CN1C(=O)C2C3C=CC(C3)C2C1=O)OCC(=O)c1ccc([N+](=O)[O-])cc1` (stereo not given) gave HKDC1 inh -4, PfGluPho inh 59*, PfGluPho conf 60*, Diaph ctr 10uM -1 and Diaphorase 30uM -4.
CC(OC(=O)Cn1[nH]c(=O)c2ccccc2c1=O)C(=O)NC1(C#N)CCCCC1 (stereo not given) was read as HKDC1 inh -5 and PfGluPho inh -3.
CC1(C)C(=O)Nc2ccccc2N1C(=O)COC(=O)c1cccnc1 was read as HKDC1 inh -5 and PfGluPho inh -2.
Screening O=C(CSc1nc2cc([N+](=O)[O-])ccc2n1-c1ccccc1)NCc1ccc2c(c1)OCO2 returned TbHK1 inh -6, HKDC1 inh -7, Diaph act CS 1, PfGluPho inh 68*, G6PDH CS -15, Diaph inh CS 0 and PfGluPho conf -6.
`CC[n+]1c(C)sc2c3ccsc3ccc21` gave TbHK1 inh 0, HKDC1 inh -11, Diaph act CS 0.7, PfGluPho inh 70*, G6PDH CS 1, Diaph inh CS 34 and PfGluPho conf 27.
Oc1ccc(C23CC4CC(CC(C4)C2)C3)cc1O was read as HKDC1 inh 0, PfGluPho inh 83*, PfGluPho conf 71*, Diaph ctr 10uM -8 and Diaphorase 30uM -2.
`OC(CCCN1CCCCC1)(c1ccccc1)c1ccc(C(F)(F)F)cc1` (stereo not given) gave HKDC1 inh -8 and PfGluPho inh 3.
CCN(C(=O)COC(=O)CCC(=O)c1cccs1)c1ccccc1 was read as HKDC1 inh -2 and PfGluPho inh -6.
